Measurements reported in ChEMBL document CHEMBL1139110, “Structure-activity relationships of some taxoids as multidrug resistance modulator” (Bioorg Med Chem Lett, 2007).
Converted amounts (≈) assume the structure as drawn.

Tests used:
[1] = Effect on calcein accumulation in multidrug-resistant human 2780AD cells at 0.25 ug/ml relative to control; assay type: functional, A2780 ADR
Summary of the method: (§1)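 Multidrug-resistant human ovarian cancer 2780AD cells were exposed to test compounds at […], with verapamil as the positive control. Calcein accumulated in the cells was measured relative to a control experiment. Values are the mean of triplicate determinations.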

[2] = Effect on calcein accumulation in multidrug-resistant human 2780AD cells at 2.5 ug/ml relative to control; assay type: functional, A2780 ADR; summary of the method: as §1
[3] = Effect on calcein accumulation in multidrug-resistant human 2780AD cells at 25 ug/ml relative to control; assay type: functional, A2780 ADR; summary of the method: as §1
[4] = tested on: HepG2; assay: Cytotoxicity againt human HepG2 cells; assay type: functional, cell-based
Summary of the method: (§2)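 IC50 was determined against WI-38, VA-13 and HepG2 cells and is given as the mean of duplicate determinations.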

[5] = Cytotoxicity againt human WI38 cells; assay type: cell-based; settings: WI-38; summary of the method: as §2
[6] = tested on: WI-38 VA13; assay: Cytotoxicity againt human VA13 cells; assay type: functional, cell-based; summary of the method: as §2
[7] = Cytotoxicity againt multidrug-resistant human 2780AD cells; assay type: functional, cell-based; settings: A2780 ADR
Summary of the method: (§3)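 Each drug was tested alone or with a modulator added at final […]; verapamil was the reference modulator. Values are the mean of triplicate determinations.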

[8] = tested on: A2780; assay: Cytotoxicity againt human A2780 cells; assay type: functional, cell-based; summary of the method: as §3

| Structure (SMILES) | Activity [1] [%] | Activity [2] [%] | Activity [3] [%] | IC50 [4] [µg/mL] | IC50 [5] [µg/mL] | IC50 [6] [µg/mL] | IC50 [7] [nM] | IC50 [8] [nM] |
| --- | --- | --- | --- | --- | --- | --- | --- | --- |
| CC(=O)O[C@@H]1[C@@H]2CC(=O)C(C)=C([C@@H](OC(C)=O)[C@H](OC(C)=O)[C@]3(C)CC[C@H](O)[C@@](O)(CO)[C@@H]13)C2(C)C | 79 | 94 | 88 | > 100 | 85.3 (≈ 167 µM) | 9.73 (≈ 19.1 µM) |  |  |
| CC(=O)OC[C@]1(O)[C@@H](O)CC[C@@]2(C)[C@@H](OC(C)=O)[C@H](OC(C)=O)C3=C(C)C(=O)C[C@@H]([C@@H](O)[C@@H]21)C3(C)C | 88 | 97 | 126 | > 100 | > 100 | 8.47 (≈ 16.6 µM) |  |  |
| CC1=C2[C@@H](O)[C@H](O)[C@]3(C)CC[C@H]4OC[C@@]4(O)[C@H]3[C@H](OC(=O)c3ccccc3)[C@H](CC1=O)C2(C)C | 105 | 110 | 106 | 67.7 (≈ 144 µM) | > 100 | > 100 |  |  |
| CC(=O)O[C@@H]1[C@@H]2C[C@H](O)C(C)=C([C@@H](OC(C)=O)[C@H](OC(C)=O)[C@]3(C)CC[C@H]4OC[C@@]4(O)[C@@H]13)C2(C)C | 94 | 95 | 95 | > 100 | 8.39 (≈ 17 µM) | 81.5 (≈ 165 µM) |  |  |
| CC(=O)O[C@H]1C(=O)[C@]2(C)CC[C@H]3OC[C@@]3(O)[C@H]2[C@H](OC(=O)c2ccccc2)[C@@H]2C[C@H](O)C(C)=C1C2(C)C | 96 | 129 | 163 | 69.9 (≈ 136 µM) | 54.2 (≈ 106 µM) | 77 (≈ 150 µM) |  |  |
| CC(=O)O[C@H]1[C@H](O)C2=C(C)C(=O)C[C@@H]([C@@H](OC(=O)c3ccccc3)[C@H]3[C@@]1(C)CC[C@H]1OC[C@]13O)C2(C)C | 115 | 118 | 134 | 43.2 (≈ 84.3 µM) | 0.67 (≈ 1.31 µM) | 67 (≈ 131 µM) |  |  |
| CC(=O)O[C@@H]1[C@@H]2C[C@@H](O)C(C)=C([C@@H](OC(C)=O)[C@H](OC(C)=O)[C@]3(C)CC[C@H]4OC[C@@]4(O)[C@@H]13)C2(C)C | 82 | 95 | 96 | > 100 | 76.2 (≈ 154 µM) | > 100 |  |  |
| CC(=O)O[C@H]1C(=O)[C@]2(C)CC[C@H]3OC[C@@]3(O)[C@H]2[C@H](OC(=O)c2ccccc2)[C@@H]2CC(=O)C(C)=C1C2(C)C | 101 | 120 | 137 | 30.1 (≈ 59 µM) | 7.38 (≈ 14.5 µM) | 7.93 (≈ 15.5 µM) |  |  |
| CC(=O)O[C@@H]1C2=C(C)C(=O)C[C@@H]([C@@H](OC(=O)c3ccccc3)[C@H]3[C@@](C)(CC[C@H]4OC[C@]43O)[C@H]1OC(C)=O)C2(C)C | 97 | 119 | 135 | 7.32 (≈ 13.2 µM) | 0.82 (≈ 1.48 µM) | 51.9 (≈ 93.6 µM) |  |  |
| CC(=O)OC[C@]1(O)[C@@H](O)CC[C@@]2(C)[C@@H](OC(C)=O)[C@H](OC(C)=O)C3=C(C)C(=O)C[C@@H]([C@@H](OC(=O)/C=C/c4ccccc4)[C@@H]21)C3(C)C | 88 | 116 | 145 | 2.14 (≈ 3.34 µM) | 68.1 (≈ 106 µM) | 82.3 (≈ 128 µM) |  |  |
| CC(=O)O[C@H]1C(=O)[C@]2(C)CC[C@H](O)[C@@](O)(CO)[C@H]2[C@H](OC(=O)c2ccccc2)[C@@H]2CC(=O)C(C)=C1C2(C)C | 88 | 114 | 112 | 33.4 (≈ 63.2 µM) | 57.4 (≈ 109 µM) | 59.6 (≈ 113 µM) |  |  |
| CC(=O)O[C@@H]1C2=C(C)C(=O)C[C@@H]([C@@H](OC(=O)c3ccccc3)[C@H]3[C@@](C)(CC[C@H]4OC[C@]43O)[C@H]1O)C2(C)C | 99 | 102 | 140 | 77.7 (≈ 152 µM) | 42.3 (≈ 82.5 µM) | > 100 |  |  |
| CC(=O)O[C@@]12CO[C@@H]1C[C@H](O)[C@@]1(C)C(=O)[C@H](O)C3=C(C)[C@@H](O)C[C@@](O)([C@@H](OC(=O)c4ccccc4)[C@H]21)C3(C)C | 95 | 90 | 93 |  |  |  |  |  |
| CC(=O)O[C@@H]1[C@@H]2CC(=O)C(C)=C([C@@H](OC(C)=O)[C@H](OC(C)=O)[C@]3(C)CC[C@H]4OC[C@@]4(O)[C@@H]13)C2(C)C | 115 | 120 | 123 | > 100 | 77 (≈ 156 µM) | > 100 |  |  |
| COc1ccc(CCN(C)CCCC(C#N)(c2ccc(OC)c(OC)c2)C(C)C)cc1OC (stereo unspecified) | 99 | 103 | 140 |  |  |  |  |  |
| CC(=O)O[C@H]1C(=O)[C@@]2(C)[C@H]([C@H](OC(=O)c3ccccc3)[C@]3(O)C[C@H](O)C(C)=C1C3(C)C)[C@]1(OC(C)=O)CO[C@@H]1C[C@@H]2O [BACCATIN III] | 93 | 84 | 81 | 9.91 (≈ 16.9 µM) | 16.1 (≈ 27.4 µM) | 0.84 (≈ 1.43 µM) |  |  |
| COc1cccc2c1C(=O)c1c(O)c3c(c(O)c1C2=O)C[C@@](O)(C(=O)CO)C[C@@H]3O[C@H]1C[C@H](N)[C@H](O)[C@H](C)O1 [DOXORUBICIN] |  |  |  |  |  |  | 909 | 13 |
| CC(=O)O[C@H]1C(=O)[C@@]2(C)[C@H]([C@H](OC(=O)c3ccccc3)[C@]3(O)C[C@H](OC(=O)[C@H](O)[C@@H](NC(=O)c4ccccc4)c4ccccc4)C(C)=C1C3(C)C)[C@]1(OC(C)=O)CO[C@@H]1C[C@@H]2O [PACLITAXEL] |  |  |  |  |  |  | 535 | 0.7 |
| CC[C@]1(O)C[C@H]2CN(CCc3c([nH]c4ccccc34)[C@@](C(=O)OC)(c3cc4c(cc3OC)N(C=O)[C@H]3[C@@](O)(C(=O)OC)[C@H](OC(C)=O)[C@]5(CC)C=CCN6CC[C@]43[C@@H]65)C2)C1 [VINCRISTINE] |  |  |  |  |  |  | 895 | 0.9 |
